The values that follow come from ChEMBL document CHEMBL1136016, “Synthesis, biological activity, and molecular modeling investigation of new pyrazolo[4,3-e]-1,2,4-triazolo[1,5-c]pyrimidine derivatives as human A(3) adenosine receptor antagonists” (J Med Chem, 2002).

Structures are written as SMILES. pIC50, pKi: −log10 of the molar value.

Assay [1] addresses T1, Adenosine receptor A3 (Homo sapiens, UniProt P0DMS8).
T1 sequence (P0DMS8 whole entry): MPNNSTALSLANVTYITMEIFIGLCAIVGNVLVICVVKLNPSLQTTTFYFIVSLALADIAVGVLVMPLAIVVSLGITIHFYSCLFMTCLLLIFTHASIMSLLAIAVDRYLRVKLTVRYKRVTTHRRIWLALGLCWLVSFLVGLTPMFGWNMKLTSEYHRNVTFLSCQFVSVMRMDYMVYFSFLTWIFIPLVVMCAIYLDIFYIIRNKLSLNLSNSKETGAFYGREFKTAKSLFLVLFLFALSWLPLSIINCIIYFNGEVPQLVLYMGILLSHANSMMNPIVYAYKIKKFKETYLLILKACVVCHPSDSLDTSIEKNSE
Kind of assay: Inhibition of IB-MECA agonist-mediated cAMP production in CHO cell membranes expressing human Adenosine A3 receptor; range 3.0-10.8. The class given is functional, cell-based. (In general: cAMP levels reflect the balance of adenylyl cyclase and phosphodiesterase activity.)

Assay [2] concerns the target T2, Adenosine receptor A1 (Homo sapiens, UniProt P30542).
T2 sequence (P30542 whole entry): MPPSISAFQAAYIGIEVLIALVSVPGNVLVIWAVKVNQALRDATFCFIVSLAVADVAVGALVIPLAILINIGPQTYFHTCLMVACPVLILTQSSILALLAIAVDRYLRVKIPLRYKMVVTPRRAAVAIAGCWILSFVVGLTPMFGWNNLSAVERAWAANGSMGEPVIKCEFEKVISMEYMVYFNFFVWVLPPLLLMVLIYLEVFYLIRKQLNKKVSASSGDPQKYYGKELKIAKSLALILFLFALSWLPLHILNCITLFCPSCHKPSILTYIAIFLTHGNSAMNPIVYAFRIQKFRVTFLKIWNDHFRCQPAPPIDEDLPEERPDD
Description: Displacement of [3H]DPCPX from human Adenosine A1 receptor expressed in CHO cells; range 379-535. It is filed as cell-based. An outline of the steps: (§1)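 Human recombinant A1 receptor in CHO cell membranes, resuspended in 50 mM Tris HCl pH 7.4. Displacement run 120 min at 25 °C with 1 nM [3H]DPCPX, 50 µg protein per assay, and at least six to eight test concentrations. Nonspecific binding defined with CHA. Bound and free separated on glass-fiber filters; filter radioactivity counted. n = 3-6.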
On the technique in general: In a radioligand displacement assay an active substance lowers the binding of a labelled ligand.

The target in assay [3] is T1, Adenosine receptor A3. Kind of assay: Displacement of [3H]MRE3008-F20 from human Adenosine A3 receptor expressed in HEK cells; range 0.59-0.83. It is filed as cell-based, HEK293.
Assay [4] has as its target Adenosine receptors; A2b & A3 (Homo sapiens) (UniProt P29275+P0DMS8). Description: Selectivity ratio (h2B/hA3). It is filed as protein assay.
Assay [5] has as its target T3, Adenosine receptor A2b (Homo sapiens, UniProt P29275).
T3 sequence (P29275 whole entry): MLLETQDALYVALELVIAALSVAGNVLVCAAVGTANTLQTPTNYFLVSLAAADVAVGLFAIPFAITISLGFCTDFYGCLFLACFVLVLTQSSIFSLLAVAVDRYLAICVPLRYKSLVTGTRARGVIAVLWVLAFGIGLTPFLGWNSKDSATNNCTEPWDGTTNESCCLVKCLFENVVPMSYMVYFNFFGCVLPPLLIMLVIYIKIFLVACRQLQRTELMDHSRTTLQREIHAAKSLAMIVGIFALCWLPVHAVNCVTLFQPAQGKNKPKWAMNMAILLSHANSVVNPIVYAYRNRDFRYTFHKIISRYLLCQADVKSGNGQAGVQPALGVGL
Description: Displacement of [3H]DPCPX from human Adenosine A2B receptor expressed in HEK293 cells; range 187-265. It is filed as cell-based. An outline of the steps:
(§2)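 Membranes from HEK-293 cells with human recombinant A2B receptor. Incubation 60 min at 25 °C in 50 mM Tris HCl, 10 mM MgCl2, 1 mM EDTA, 0.1 mM benzamidine, pH 7.4, with 2 IU/mL adenosine deaminase and 40 nM [3H]DPCPX. At least six to eight test concentrations. Nonspecific binding defined with NECA. n = 3-6.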

Assay [6] concerns the target Adenosine receptors; A1 & A3 (Homo sapiens) (UniProt P30542+P0DMS8). Description: Selectivity ratio (hA1/hA3). It is filed as protein assay.
In assay [7] the target is T4, Adenosine receptor A2a (Homo sapiens, UniProt P29274). Description: Displacement of [3H]SCH-58261 from human Adenosine A2A receptor expressed in HEK293 cells; range 146-220. The class given is cell-based.
T4 sequence (P29274 whole entry): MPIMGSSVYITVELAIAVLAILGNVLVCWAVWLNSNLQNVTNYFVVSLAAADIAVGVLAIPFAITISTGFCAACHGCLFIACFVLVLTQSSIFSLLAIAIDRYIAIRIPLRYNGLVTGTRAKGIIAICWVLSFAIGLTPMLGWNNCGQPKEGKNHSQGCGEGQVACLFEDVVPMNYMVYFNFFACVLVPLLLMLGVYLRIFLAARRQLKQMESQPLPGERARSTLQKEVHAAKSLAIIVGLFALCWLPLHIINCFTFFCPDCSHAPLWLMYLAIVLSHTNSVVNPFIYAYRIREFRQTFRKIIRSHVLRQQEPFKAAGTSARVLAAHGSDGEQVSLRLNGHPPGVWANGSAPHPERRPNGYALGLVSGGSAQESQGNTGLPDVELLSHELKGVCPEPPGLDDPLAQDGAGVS
Assay [8] addresses T1, Adenosine receptor A3. Description: Displacement of [3H]MRE3008-F20 from human Adenosine A3 receptor expressed in HEK cells; range 0.22-0.40. It is filed as cell-based, HEK293.
The target of assay [9] is T3, Adenosine receptor A2b. Description: Displacement of [3H]DPCPX from human Adenosine A2B receptor expressed in HEK293 cells; range 40-69. The class given is cell-based. An outline of the steps:
as §2

In assay [10] the target is T4, Adenosine receptor A2a. Kind of assay: Displacement of [3H]SCH-58,261 from human Adenosine A2A receptor expressed in HEK293 cells; range 543-820. It is filed as cell-based.
The target of assay [11] is T2, Adenosine receptor A1. Description: Displacement of [3H]DPCPX from human Adenosine A1 receptor expressed in CHO cells; range 738-961. The class given is cell-based. In outline:
as §1

The target of assay [12] is T1, Adenosine receptor A3. Kind of assay: biochemical.
Assay [13] deals with T4, Adenosine receptor A2a. Kind of assay: Displacement of [3H]SCH-58261 from human Adenosine A2A receptor expressed in HEK293 cells; range 402-608. The class given is cell-based.
Assay [14] addresses T3, Adenosine receptor A2b. Kind of assay: Displacement of [3H]DPCPX from human Adenosine A2B receptor expressed in HEK293 cells; range 26-45. It is filed as cell-based. An outline of the steps: as §2
Assay [15] has as its target T2, Adenosine receptor A1. Kind of assay: Displacement of [3H]DPCPX from human Adenosine A1 receptor expressed in CHO cells; range 598-838. The class given is cell-based.
Assay [16] has as its target T2, Adenosine receptor A1. Description: Displacement of [3H]DPCPX from human Adenosine A1 receptor expressed in CHO cells; range 654-856. The class given is cell-based.
In assay [17] the target is T1, Adenosine receptor A3. Kind of assay: Displacement of [3H]MRE3008-F20 from human Adenosine A3 receptor expressed in HEK cells; range 0.64-0.86. The class given is cell-based, HEK293.
The target in assay [18] is T3, Adenosine receptor A2b. Description: Displacement of [3H]DPCPX from human Adenosine A2B receptor expressed in HEK293 cells; range 235-347. The class given is cell-based. An outline of the steps:
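Competition binding on membranes of HEK-293 cells carrying recombinant human A2B receptor. Incubation 60 min at 25 °C in 50 mM Tris HCl pH 7.4 with 10 mM MgCl2, 1 mM EDTA, 0.1 mM benzamidine and 2 IU/mL adenosine deaminase. Radioligand 40 nM [3H]DPCPX, at least six to eight test concentrations. NECA defined nonspecific binding. Bound ligand separated on glass-fibre filters and counted; n = 3-6.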

In assay [19] the target is T4, Adenosine receptor A2a. Kind of assay: Displacement of [3H]SCH-58261 from human Adenosine A2A receptor expressed in HEK293 cells; range 112-177. It is filed as cell-based.
For assay [20], the target named is T1, Adenosine receptor A3. Description: Inhibition of IB-MECA agonist-mediated cAMP production in CHO cell membranes expressing human Adenosine A3 receptor; range […]. It is filed as functional, cell-based. An outline of the steps: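 Human A3-CHO membranes (in 50 mM Tris HCl, 10 mM MgCl2, 1 mM EDTA, pH 7.4) were preincubated for 10 min at 37 °C with 5 µM GTP, 0.5 mM Ro 20-1724 and 2.0 IU/mL adenosine deaminase. IB-MECA (100 nM) or antagonist was then added with 1 mM ATP and forskolin for 10 min. The reaction was stopped by 2 min boiling. cAMP was measured by [3H]cAMP competitive protein binding using beef adrenal binding protein, 150 min at 4 °C.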

Assay [21] deals with T1, Adenosine receptor A3. Kind of assay: biochemical. The source holds these as a separate data set.
Assay [22] concerns the target T4, Adenosine receptor A2a. Description: Displacement of [3H]SCH-58261 from human Adenosine A2A receptor expressed in HEK293 cells; range 73-138. The class given is cell-based.
Assay [23] has as its target T2, Adenosine receptor A1. Description: Displacement of [3H]DPCPX from human Adenosine A1 receptor expressed in CHO cells; range 180-345. The class given is cell-based. An outline of the steps: as §1
Assay [24] has as its target T3, Adenosine receptor A2b. Kind of assay: Displacement of [3H]-DPCPX from human Adenosine A2B receptor expressed in HEK293 cells; range 125-218. The class given is cell-based. In outline: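 HEK-293 membranes expressing the human receptor were incubated 60 min at 25 °C. Six to eight test concentrations were used. Nonspecific binding was set with NECA. n = 3-6.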

A word on the pIC50: it is the IC50 on a negative log10 scale, so that one unit is a factor of ten. In general, pKi refers to the negative decadic logarithm of the Ki, by convention in mol/L. `COc1ccccc1NC(=O)Nc1nc2nn(C)cc2c2nc(-c3ccco3)nn12` gave a pIC50 in assay [1] of 8.25. Besides, the pKi is 6.35 in assay [2], 9.15 in [3], 6.65 in [5] and 6.74 in assay [7]. Besides, the Ratio in assay [4] turned out to be 319; in [6], 643.
Consider `CCCn1cc2c(nc(NC(=O)Nc3ccc4c(c3)OCO4)n3nc(-c4ccco4)nc23)n1`, for which the pKi in [8] was 9.52; in [9], 7.28; in assay [10], 6.18; in [11] it was 6.07. Besides, the values for the Ratio in [4] and in assay [6] were 177 and 2810, respectively.
In the case of `CCCCn1cc2c(nc(NC(=O)Nc3ccc(Cl)c(Cl)c3)n3nc(-c4ccco4)nc23)n1`, the Ratio was found to be 9.19 in assay [4] and 191 in assay [6]. Besides, the pKi in assay [12] was 8.43; in assay [13], 6.31; in [14], 7.47; in assay [15], 6.15.
In the case of `Cn1cc2c(nc(NC(=O)Nc3ccc(C(F)(F)F)cc3)n3nc(-c4ccco4)nc23)n1`, the negative logarithm of the Ki (pKi) is 6.12 in assay [16], 9.13 in assay [17], 6.54 in assay [18] and 6.85 in assay [19]. For the same compound, the Ratio in assay [4] worked out at 386; in assay [6] it was 1010. In assay [20], the pIC50 is 8.18.
For the compound `CCCn1cc2c(nc(NC(=O)Nc3ccccc3OC)n3nc(-c4ccco4)nc23)n1`, the pKi in assay [21] is 9.47; in [22] it was 7.00; in [23], 6.60; in assay [24], 6.78. The results for the Ratio in assay [4] and in assay [6] were 485 and 735, respectively.
